Data published in ChEMBL document CHEMBL1250473, “Synthesis and primary cytotoxicity evaluation of new 5-benzylidene-2,4-thiazolidinedione derivatives” (2010).

Legend:
Format in all cases: functional
HepG2 = assay: Cytotoxicity against human HepG2 cells after 48 hrs by SRB; conditions: HepG2, 48 h; for TGI: read-out: pTGI
Procedure, shortened: (§1)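 Cells kept in RPMI 1640 with 10% FBS and 2 mM L-glutamine, plated at 5000 cells/well and incubated 24 h at 37 °C, 5% CO2. A time-zero plate was TCA-fixed at dosing. DMSO stocks were diluted in medium into four 10-fold concentrations, 10^-4 to 10^-7 M. Exposure lasted 48 h continuously, then cells were fixed in cold TCA, stained with 0.4% SRB and eluted with 10 mM Tris. A540 was read. GI50 = [(Ti−Tz)/(C−Tz)]×100 = 50; TGI from Ti = Tz.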

[1] = Cytotoxicity against human Gurav cells after 48 hrs by SRB; conditions: for TGI: read-out: pTGI; procedure, shortened: as §1
PC-3 = assay: Cytotoxicity against human PC3 cells after 48 hrs by SRB; conditions: PC-3, 48 h; for TGI: read-out: pTGI; procedure, shortened: as §1
K562 = assay: Cytotoxicity against human K562 cells after 48 hrs by SRB; conditions: K562, 48 h; for TGI: read-out: pTGI; procedure, shortened: as §1
MCF7 = assay: Cytotoxicity against human MCF7 cells after 48 hrs by SRB; conditions: MCF7, 48 h; for TGI: read-out: pTGI; procedure, shortened: as §1
KB = assay: Cytotoxicity against human KB cells after 48 hrs by SRB; conditions: for TGI: read-out: pTGI; procedure, shortened: as §1
HOP-62 = assay: Cytotoxicity against human HOP62 cells after 48 hrs by SRB; conditions: HOP-62, 48 h; for TGI: read-out: pTGI; procedure, shortened: as §1

| Structure (SMILES) | GI50 (HepG2) | TGI (HepG2) | GI50 ([1]; Homo sapiens, Gurav, 48 h) | TGI ([1]; Homo sapiens, Gurav, 48 h) | GI50 (PC-3) | TGI (PC-3) | GI50 (K562) | TGI (K562) | GI50 (MCF7) | TGI (MCF7) | GI50 (KB) | TGI (KB) | GI50 (HOP-62) | TGI (HOP-62) | GI50 [1] |
| --- | --- | --- | --- | --- | --- | --- | --- | --- | --- | --- | --- | --- | --- | --- | --- |
| O=C1NC(=O)/C(=C/c2ccc(OCC(=O)N3c4ccccc4Sc4ccccc43)cc2)S1 | > 100 µM | > 100 µM | > 100 µM | > 100 µM | 29.5 µM | > 100 µM | > 100 µM | > 100 µM | 29.5 µM | > 100 µM | > 100 µM | > 100 µM | – | – | – |
| Cc1c(NC(=O)COc2ccc(/C=C3\SC(=O)NC3=O)cc2)c(=O)n(-c2ccccc2)n1C | > 100 µM | > 100 µM | > 100 µM | > 100 µM | > 100 µM | > 100 µM | > 100 µM | > 100 µM | > 100 µM | > 100 µM | > 100 µM | > 100 µM | 0.186 µM | > 100 µM | – |
| Cc1cnc(NC(=O)COc2ccc(/C=C3\SC(=O)NC3=O)cc2)s1 | > 100 µM | > 100 µM | – | – | – | – | 2.24 µM | > 100 µM | > 100 µM | > 100 µM | > 100 µM | > 100 µM | 30.9 µM | > 100 µM | – |
| CCCCC1=NC2(CCCC2)C(=O)N1C(=O)COc1ccc(/C=C2/SC(=O)NC2=O)cc1 | > 100 µM | > 100 µM | > 100 µM | > 100 µM | > 100 µM | > 100 µM | > 100 µM | > 100 µM | 28.2 µM | > 100 µM | > 100 µM | > 100 µM | 29.5 µM | > 100 µM | – |
| O=C(COc1ccc(/C=C2\SC(=O)NC2=O)cc1)Nc1cccc(C(F)(F)F)c1 | > 100 µM | > 100 µM | – | – | 2.51 µM | > 100 µM | 0.191 µM | > 100 µM | – | – | 2.24 µM | > 100 µM | > 100 µM | > 100 µM | – |
| O=C(COc1ccc(/C=C2\SC(=O)NC2=O)cc1)Nc1nc2ccccc2s1 | > 100 µM | > 100 µM | > 100 µM | > 100 µM | 28.2 µM | > 100 µM | > 100 µM | > 100 µM | 25.1 µM | > 100 µM | > 100 µM | > 100 µM | – | – | – |
| O=C(COc1ccc(/C=C2\SC(=O)NC2=O)cc1)Nc1ncc([N+](=O)[O-])s1 | > 100 µM | > 100 µM | > 100 µM | > 100 µM | > 100 µM | > 100 µM | > 100 µM | > 100 µM | > 100 µM | > 100 µM | > 100 µM | > 100 µM | > 100 µM | > 100 µM | – |
| O=C1NC(=O)/C(=C\c2ccc(OCC(=O)N3C(=O)c4ccccc4S3(=O)=O)cc2)S1 | > 100 µM | > 100 µM | 31.6 µM | > 100 µM | > 100 µM | > 100 µM | 2.69 µM | > 100 µM | 37.2 µM | > 100 µM | > 100 µM | > 100 µM | > 100 µM | > 100 µM | – |
| O=C(COc1ccc(/C=C2\SC(=O)NC2=O)cc1)Nc1ccccn1 | > 100 µM | > 100 µM | > 100 µM | > 100 µM | 29.5 µM | > 100 µM | > 100 µM | > 100 µM | 29.5 µM | > 100 µM | > 100 µM | > 100 µM | 2.29 µM | > 100 µM | – |
| Cc1cc(NC(=O)COc2ccc(/C=C3\SC(=O)NC3=O)cc2)no1 | > 100 µM | > 100 µM | 38.9 µM | > 100 µM | > 100 µM | > 100 µM | 2.75 µM | > 100 µM | 39.8 µM | > 100 µM | > 100 µM | > 100 µM | > 100 µM | > 100 µM | – |
| COc1cccc2c1C(=O)c1c(O)c3c(c(O)c1C2=O)C[C@@](O)(C(=O)CO)C[C@@H]3O[C@H]1C[C@H](N)[C@H](O)[C@H](C)O1 [DOXORUBICIN] | < 0.1 µM | – | 0.158 µM | – | – | – | 2.57 µM | > 100 µM | – | – | < 0.1 µM | – | – | – | 0.107 µM |
